# Source: PubChem BioAssay AID638 (SRMLSC, 2007)
# In all, about 1,300 compounds went through this assay and about 65 (5%) were called active. Not all results are given here. Entries with a potency or affinity are not part of this list. A number with no mark means an inactive call.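 The calls were made as follows: active = growth inhibition reaching a set limit at one or more tested doses; inactive = the rest.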
# Test: growth inhibition of wild-type E. coli, dose response, BW25113 wild type, OD615 (AID 638)
# Settings: at 100 µM (top of the series) unless noted
# Outline: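 Assay system: E. coli BW25113 wild type; buffer or medium: Kanamycin-supplemented LB broth; signal: optical density (absorbance) at 615 nm; controls: chloramphenicol 30 µM control; doses: compound concentration series; times: bacterial exposure to compound 20 h at 37 °C; evaluation: IC50 from 4-parameter logistic, bounds fixed 0–100%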
row,SMILES,growth inhibition
1,CCCCCCOC(=O)C(C#N)c1nc2ccccc2nc1N1CCN(C)CC1 (stereo not drawn),12.3%
2,O=C(OC1CCCCC1)c1ccc(NC(=O)c2ccco2)cc1,2.7%
3,O=C(Nc1nnc(-c2ccc(F)cc2)o1)c1ccco1,1.59%
4,COc1cc(NS(=O)(=O)c2ccc(Br)cc2)c(OC)cc1NC(=O)c1ccco1,-12%
5,CCOC(=O)C1=C(C)NC(SCC(=O)Nc2cc(C)on2)=C(C#N)C1c1cccs1 (stereo not drawn),3.97%
6,CCOc1ccc(NS(=O)(=O)c2ccc(SC)cc2)cc1,11.9%
7,CCn1c(Cn2nnc(-c3ccccc3)n2)nnc1SCc1ccc(Cl)c(Cl)c1,-0.33%
8,N#C/C(=C\c1cccs1)Sc1nc2ccccc2s1,-8.78%
9,Cc1onc(-c2ccccc2)c1C(=O)Nc1nnc(COc2ccc(Cl)cc2)s1,-9.06%
10,Cc1nc2c(C(=O)NCc3ccc4c(c3)OCO4)c[nH]n2c(=O)c1Cc1ccccc1F,0.77%
11,O=C(NCc1ccco1)c1cc2sccc2n1Cc1ccccc1,-6.37%
12,O=C(Nc1nc2ccccc2s1)C1CCCN1S(=O)(=O)c1ccc(Cl)cc1 (stereo not drawn),-7.08%
13,CCN(CC)S(=O)(=O)c1ccc2[nH]cc(C(=O)NCCC3=CCCCC3)c(=O)c2c1,-6.85%
14,N#CC1=C(N)NC(SCc2ccccc2)=C(C#N)C12CCCCC2,12.1%
15,COc1cc(-c2nc(Cc3ccccc3Cl)no2)cc(OC)c1OC,8.5%
16,CCCN(CCC)C(=O)CSc1nc2ccccc2c(=O)n1C1CCCC1,-6.85%
17,CCCOC(=O)c1ccc(Oc2cn[nH]c2-c2ccc(OCC)cc2O)cc1,8.01%
18,COC(=O)c1ccccc1NC(=O)N1c2ccccc2CC1C (stereo not drawn),3.49%
19,CCc1nc2ccccc2c(=O)n1NC(=O)c1c(O)c2cccc3c2n(c1=O)CCC3,-13.7%
20,O=C(Nc1ccc(N2CCN(C(=O)c3ccco3)CC2)c(Cl)c1)c1cccs1,-1.45%
21,COc1ccccc1N1CCN(C(=O)c2cc(-c3ccc(C)cc3)on2)CC1,-0.92%
22,COc1ccc(-c2cc3nc4c(c(N5CCC6(CC5)OCCO6)n3n2)CCCC4)cc1,0.64%
23,O=C(Nc1nc2n(n1)C(c1ccc(Cl)cc1)CC(c1ccc(Cl)cc1)N2)c1ccco1 (stereo not drawn),13% (active)
24,COc1ccc(-c2noc(Cc3ccc(Cl)cc3)n2)cc1OC,7.9%

row,SMILES,growth inhibition
1,Cc1cccnc1NC(=O)c1c(O)c2cccc3c2n(c1=O)CCC3,0.91%
2,Cc1ccc(C2c3c(-c4ccccc4O)n[nH]c3C(=O)N2Cc2ccncc2)cc1 (stereo not drawn),-4.25%
3,c1ccc(-c2nc(CSc3nnc(-c4cccs4)o3)cs2)cc1,-5.14%
4,Cc1onc(-c2ccccc2)c1C(=O)OCC(=O)c1ccccc1,1.87%
5,Cc1ccc(OCc2nc(C#N)c(N3CCN(Cc4ccccc4)CC3)o2)cc1,-9.19%
6,COc1nc(N(c2ccccc2)c2ccccc2)nc(-n2ccnc2)n1,12.7%
7,Cc1ccc(C)n1-n1cnc2sc(-c3ccccc3)cc2c1=O,-14.3%
8,CCCn1c(CNc2ccc(Br)cc2)nc2ccccc21,7.8%
9,O=C1CC(c2ccco2)CC2=C1C1c3ccccc3C(=O)N1c1ccccc1N2 (stereo not drawn),-3.27%
10,CCn1c(C(=O)N2CCC(Cc3ccccc3)CC2)cc2sccc21,-18.6%
11,CCCc1nc(SCC(=O)N2CCC(Cc3ccccc3)CC2)c2c(=O)n(C)c(=O)n(C)c2n1,-7.24%
12,CCCCCOC(=O)c1ccc(NC(=O)c2ccco2)cc1,-0.06%
13,CCSc1nnc(NC(=O)CSc2nccn2-c2cccc(C)c2C)s1,2.99%
14,CC1CCCc2sc3nc(NCc4ccco4)n4ncnc4c3c21 (stereo not drawn),-3.17%
15,CCCCn1c(NC(=O)c2ccccc2)c(C#N)c2nc3ccccc3nc21,-8.7%
16,Clc1ccc(OCCn2ccnc2)c2ccccc12,12.7% [at 50 µM]
17,Cc1cc(N2CCN(C(c3ccccc3)c3ccccc3)CC2)n2ncnc2n1,6.9%
18,CC1=C(C#N)c2nc(N)c(C#N)c(C)c2/C1=C\c1ccccc1,-0.01%
19,CC1CCCCN1S(=O)(=O)c1ccc(C(=O)Nc2nnc(-c3cccs3)o2)cc1 (stereo not drawn),2.23%
20,O=c1[nH]c(=O)n(C2CCCCCC2)c(O)c1C=NCc1ccc(F)cc1,-0.14%
21,Cc1cccc(Nc2nc(-c3ccccn3)cs2)n1,4.37%
22,CCn1c(=O)c(C(=O)Nn2c(C)nc3ccccc3c2=O)c(O)c2ccccc21,2.63%
23,O=C(Nc1ccc(S(=O)(=O)N2CCCc3ccccc32)cc1)C1CCCO1 (stereo not drawn),-2.99%
24,CCCOc1ccc2oc(=O)c3c(c2c1)CCCN3C(=O)CN1CCc2ccccc2C1,0.92%

row,SMILES,growth inhibition
1,COc1ccc(C)cc1NC(=O)CSc1nnc(COc2ccccc2)n1Cc1ccco1,0.64%
2,O=C(COc1ccc2ccccc2c1Br)N1CCN(c2ccccn2)CC1,-12.5%
3,c1ccc(-c2nc(N3CCCCCC3)c3ccccc3n2)nc1,17.1% [at 50 µM]
4,N#Cc1nc(Cc2ccccc2)oc1NCc1ccccc1Cl,14.5%
5,CCOc1ccc2[nH]c3c(N4CCN(c5ccccn5)CC4)ncnc3c2c1,-8.17%
6,Cc1cccc(N2C(N)=C(C#N)C(C#N)(C#N)C2c2ccccc2)c1 (stereo not drawn),-0.76%
7,O=C(Nc1nc2ccccc2n1CCOc1ccc(Cl)cc1)c1ccco1,3.35%
8,Clc1ccc(C2=Nn3c(nnc3-c3n[nH]c4c3CCC4)SC2)cc1Cl,1.98%
9,C(=C\c1ccccc1)/CN1CCN(c2ncnc3c2oc2ccccc23)CC1,-1.65%
10,Cn1c(=O)c2c(nc(N3CCCCCC3)n2Cc2cccc3ccccc23)n(C)c1=O,-1.26%
11,CCOC(=O)C1CCCN(c2ncnc3c2cnn3-c2ccc(Cl)cc2)C1 (stereo not drawn),-11.7%
12,CN(C)c1ccc(/C=N/n2ncc3ccccc32)cc1,-3.99%
13,CC1=CCC(COC(=O)Nc2ccccc2)CC1 (stereo not drawn),10.3%
14,COc1ccc(OC)c(S(=O)(=O)n2cnc3cc(C)c(C)cc32)c1,-5.06%
15,N=c1c2c(-c3ccccc3)c(-c3ccccc3)n(Cc3ccco3)c2ncn1Cc1ccco1,8.39%
16,O=C1OC(c2ccc(O)cc2)(c2ccc(O)cc2)c2ccccc21,24.6% (active)
17,CCOc1ccc(S(=O)(=O)Nc2cccc(Cl)c2)cc1,20% (active)
18,CN(c1ccccc1C(=O)Nc1ccc(S(=O)(=O)N2CCCCC2)cc1)S(C)(=O)=O,-1.44%
19,CCc1cc2c3c(c(=O)oc2cc1O)CCCC3,-5.58%
20,COc1ccc(Cl)cc1N1CCN(CCNC(=O)Nc2ccccc2C)CC1,-2.62%
21,CCC(Oc1ccccc1)C(=O)Nc1ccc(-c2nnc(-c3ccco3)o2)cc1 (stereo not drawn),-9.73%
22,CSc1nc2ccc(NS(=O)(=O)c3ccc4c(c3)OCCO4)cc2s1,-7.17%
23,CCCOc1ccc(C2C(C(=O)c3ccc(C)o3)=C(O)C(=O)N2Cc2cccnc2)cc1 (stereo not drawn),6.33%
24,CCn1cc(C(=O)O)c(=O)c2cnc(N3CCN(C(=O)Nc4ccccc4)CC3)nc21,5.93%

row,SMILES,growth inhibition
1,C=CCn1c(NC(C)c2cc(Cl)ccc2O)nc2ccccc21 (stereo not drawn),13.7%
2,O=C(Nc1ccc(Cl)c(Cl)c1)N1CCSC1c1ccco1 (stereo not drawn),15.6%
3,COc1ccc2nc(SCC(=O)N(C)C3CCCCC3)c(C#N)cc2c1,-2.36%
4,COc1cccc(N2CC(C(=O)Nc3ccc(C(=O)OC(C)C)cc3)CC2=O)c1 (stereo not drawn),5.31%
5,O=c1c2c(nc3c(-c4cccc5ccccc45)c[nH]n13)CCC2,-1.35%
6,Cc1ccc(-n2c(=O)[nH]cc(C(=O)Nc3ccc4c(c3)OCCO4)c2=O)cc1C,-5.27%
7,CC(C)Cn1c(=O)c(C(=O)Nc2cnccn2)c(O)c2ccccc21,16.1%
8,O=C(NCc1ccco1)C(c1cccs1)N(C(=O)C1COc2ccccc2O1)c1cccc(O)c1 (stereo not drawn),1.03%
9,COC(=O)c1ccsc1NC(=O)CN1CCN(c2ccc(F)cc2)CC1,-9.19%
10,CC(C)OCCCNc1ncnc2c1[nH]c1ccccc12,8.07%
11,Cc1cc(N2CCC(C)CC2)nc(-n2nc(C)cc2C)n1,-4.79%
12,CCOC(=O)c1cc2sccc2n1Cc1ccc(C#N)cc1,-10.3%
13,O=C(CSc1nnc2scc(-c3ccccc3)n12)Nc1nsc(-c2ccccc2)n1,-9.04%
14,O=C(NC1CCCC1)c1sc(=S)n2c1[nH]c(=O)c1ccccc12,-2.92%
15,c1ccc(N2CCN(c3ncnc4c3oc3ccccc34)CC2)cc1,-9.68%
16,CCOC(=O)C1CN(c2cc3c(cc2F)c(=O)c(C(=O)O)cn3CC)OC1C(=O)OCC (stereo not drawn),3.92%
17,O=C(CN(Cc1ccc2c(c1)OCO2)C(=O)CSc1nc2ccccc2o1)NC1CCCCC1,-6.97%
18,C=CCOC(=O)C(C#N)c1nc2ccccc2nc1N1CCCC1 (stereo not drawn),-1.85%
19,C=CCn1c(SCC(O)Cn2c3ccccc3c3ccccc32)nnc1-c1ccco1 (stereo not drawn),-9.43%
20,Cc1ccccc1S(=O)(=O)Cc1ccc(C(=O)N2CCN(c3cccc(C)c3C)CC2)o1,7.63%
21,COc1ccccc1N1CCN(C(=O)COc2ccc(C)cc2Br)CC1,12.1%
